According to ChEMBL document CHEMBL4130479, “Scalaradial Is a Potent Inhibitor of Transient Receptor Potential Melastatin 2 (TRPM2) Ion Channels” (J Nat Prod, 2017):
Activity calls are given as the source filed them. The rule behind the calls is not given here.

Assays:
[1] = biological target: T1, Transient receptor potential cation channel subfamily M member 2 (Homo sapiens, UniProt O94759); assay: Inhibition of human FLAG-tagged TRPM2 expressed in HEK293 cells assessed as reduction in ADPR-induced intracellular […] at 20 to 200 nM measured after 60 mins by whole cell patch clamp electrophysiology method; format: cell-based
Method in brief: (§1)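 HEK293 cells stably carrying tetracycline-inducible FLAG-human TRPM2, induced 6–9 h, preincubated 30–60 min with compound in external Ringer's, 21–25 °C. Whole-cell patch clamp used K-glutamate pipette solution with 100 μM ADPR and Ca2+ buffered to 300 nM. Ramps from −100 to +100 mV over 50 ms at 0.5 Hz.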

[2] = system: HEK293; assay: Cytotoxicity against HEK293 cells assessed as effect on cell viability at 200 nM; format: cell-based; settings: human, hek293, 0.2 µM
Method in brief: (§2)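 Tetracycline-induced human TRPM2-HEK293 cells preincubated 60 min with compound in serum-containing medium, then moved to standard external Ringer's with compound still present for whole-cell recording ([…] internal). Cells scored by eye for rounding, granule formation and blebbing.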

[3] = system: HEK293; assay: Cytotoxicity against HEK293 cells assessed as cell rounding at 200 nM; format: cell-based; settings: human, hek293, 0.2 µM; method in brief: as §2
[4] = system: HEK293; assay: Cytotoxicity against HEK293 cells assessed as granule formation at 200 nM; format: cell-based; settings: human, hek293, 0.2 µM; method in brief: as §2
[5] = system: HEK293; assay: Cytotoxicity against HEK293 cells assessed as cell blebbing at 200 nM; format: cell-based; settings: human, hek293, 0.2 µM; method in brief: as §2
[6] = biological target: T1, Transient receptor potential cation channel subfamily M member 2; assay: Inhibition of human FLAG-tagged TRPM2 expressed in HEK293 cells assessed as reduction in ADPR-induced intracellular calcium flux at 5 uM measured within 60 mins by whole cell patch clamp electrophysiology method; format: cell-based
Method in brief: (§3)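 TRPM2-HEK293 cells incubated with the sPLA2 inhibitors in standard external Ringer's. Whole-cell currents were recorded within the first 60 min using K-glutamate pipette with 100 μM ADPR. Current at −80 mV was normalized to same-day controls, n = 3–17.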

[7] = system: HEK293; assay: Cytotoxicity against HEK293 cells assessed as cell death at 25 to 50 uM measured for 1 hr; format: cell-based; settings: human, hek293, 1 h
[8] = biological target: T1, Transient receptor potential cation channel subfamily M member 2; assay: Inhibition of human FLAG-tagged TRPM2 expressed in HEK293 cells assessed as reduction in ADPR-induced intracellular calcium flux at 1 uM measured within 60 mins by whole cell patch clamp electrophysiology method; format: cell-based; method in brief: as §3
[9] = system: HEK293; assay: Cytotoxicity against HEK293 cells assessed as cell death at 5 to 10 uM measured for 1 hr; format: cell-based; settings: human, hek293, 1 h
[10] = biological target: T1, Transient receptor potential cation channel subfamily M member 2; assay: Inhibition of human FLAG-tagged TRPM2 expressed in HEK293 cells assessed as reduction in ADPR-induced intracellular calcium flux at 200 to 2000 nM measured after 60 mins by whole cell patch clamp electrophysiology method; format: cell-based; method in brief: as §1
[11] = system: HEK293; assay: Cytotoxicity against HEK293 cells assessed as effect on cell viability at 2 uM; format: cell-based; settings: human, hek293, 2 µM
[12] = system: HEK293; assay: Cytotoxicity against HEK293 cells assessed as cell rounding at 2 uM; format: cell-based; settings: human, hek293, 2 µM
[13] = system: HEK293; assay: Cytotoxicity against HEK293 cells assessed as granule formation at 2 uM; format: cell-based; settings: human, hek293, 2 µM
[14] = system: HEK293; assay: Cytotoxicity against HEK293 cells assessed as cell blebbing at 2 uM; format: cell-based; settings: human, hek293, 2 µM
[15] = biological target: T1, Transient receptor potential cation channel subfamily M member 2; assay: Inhibition of human FLAG-tagged TRPM2 expressed in HEK293 cells assessed as reduction in H2O2-induced intracellular calcium flux pretreated for 30 secs followed by H2O2 addition measured for 120 secs by […]; format: cell-based
[16] = biological target: T1, Transient receptor potential cation channel subfamily M member 2; settings: HEK293, 100 nM
[17] = biological target: T1, Transient receptor potential cation channel subfamily M member 2; assay: Inhibition of human TRPM2 expressed in HEK293 cells assessed as reduction in ADPR-induced intracellular calcium flux at 0 mV holding potential by whole cell patch clamp electrophysiology method; format: cell-based
Method in brief: (§4)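 Human FLAG-TRPM2 in HEK293 cells, induced with tetracycline for 6–9 h and incubated 30–60 min in external Ringer's (0.1–2 μM) before patching. Pipette was K-glutamate, Ca2+ buffered to 300 nM, with 100 μM ADPR. Ramps ran −100 to +100 mV from a 0 mV holding potential, 0.5 Hz.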

[18] = biological target: T1, Transient receptor potential cation channel subfamily M member 2; assay: Inhibition of human FLAG-tagged TRPM2 expressed in HEK293 cells assessed as reduction in ADPR-induced intracellular calcium flux at 20 uM measured within 60 mins by whole cell patch clamp electrophysiology method; format: cell-based
Method in brief: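 Tetracycline-induced HEK293 cells stably carrying FLAG-human TRPM2 were incubated with inhibitor in standard external Ringer's (pH 7.2). Whole-cell recordings were made during the first 60 min at 21–25 °C. Pipette: K-glutamate with unbuffered Ca2+ plus 100 μM ADPR. Ramps ran −100 to +100 mV over 50 ms at 0.5 Hz. Current was taken at −80 mV as % of same-day controls (n = 3–17).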

[19] = biological target: T1, Transient receptor potential cation channel subfamily M member 2; assay: Inhibition of human FLAG-tagged TRPM2 expressed in HEK293 cells assessed as reduction in ADPR-induced intracellular calcium flux after 30 to 60 mins by whole cell patch clamp electrophysiology method; format: cell-based; method in brief: as §4
[20] = biological target: T1, Transient receptor potential cation channel subfamily M member 2; assay: Inhibition of human FLAG-tagged TRPM2 expressed in HEK293 cells assessed as reduction in ADPR-induced intracellular calcium flux at 2 uM by whole cell patch clamp electrophysiology method; format: cell-based; settings: TDE = time-dependent effect
[21] = biological target: T1, Transient receptor potential cation channel subfamily M member 2; assay: Inhibition of human FLAG-tagged TRPM2 expressed in HEK293 cells assessed as reduction in ADPR-induced intracellular calcium flux at 2 uM treated for 6 hrs followed by compound washout measured within 5 mins by whole cell patch clamp electrophysiology method; format: cell-based
[22] = biological target: Transient receptor potential cation channel subfamily M member 7 (Mus musculus) (UniProt Q923J1); assay: Inhibition of mouse FLAG-tagged TRPM7 expressed in HEK293 cells assessed as reduction in BAPTA-induced intracellular calcium flux at 0.1 to 2 uM by whole cell patch clamp electrophysiology method; format: cell-based; settings: TDE = time-dependent effect
Method in brief: (§5)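 Mouse FLAG-TRPM7 in HEK293 cells, induced with tetracycline for 19–22 h and incubated with 100 nM–2 μM compound in culture medium from 15 min (maximum 60 min) before patching. Pipette was K-glutamate with 10 mM K-BAPTA. Ramps ran −100 to +100 mV, 0.5 Hz. Current at +80 mV and 200 s was normalized, and IC50 came from a fit.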

[23] = biological target: Transient receptor potential cation channel subfamily M member 7 (Mus musculus, UniProt Q923J1); assay: Inhibition of mouse FLAG-tagged TRPM7 expressed in HEK293 cells assessed as reduction in BAPTA-induced intracellular calcium flux after 15 to 60 mins by whole cell patch clamp electrophysiology method; format: cell-based; method in brief: as §5
[24] = biological target: ORAI1/STIM1 (Homo sapiens) (UniProt Q96D31+Q13586); assay: Inhibition of EGFP-tagged Orai1/STIM1 (unknown origin) expressed in HEK293 cells assessed as reduction in BAPTA-induced calcium release activated calcium channel currents at 2 uM after 30 to 60 mins by whole cell patch clamp method; format: cell-based
Method in brief: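 HEK293 cells stably expressing STIM1 and transiently transfected with CRACM1 (Orai1)-IRES-EGFP, recorded 24–48 h after transfection and picked by EGFP. Cells were exposed for 30–60 min. External solution held 10 mM CaCl2 (NaCl/TEA-based, pH 7.2). Pipette was Cs-glutamate with 20 mM Cs-BAPTA and 20 μM IP3. Ramps ran −150 to +150 mV over 50 ms at 0.5 Hz, read at −80 mV.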

[25] = biological target: Transient receptor potential cation channel subfamily M member 4 (Homo sapiens) (UniProt Q8TD43); assay: Inhibition of TRPM4 in human Jurkat T cells assessed as reduction in intracellular calcium flux at 500 nM within 60 mins by whole cell patch clamp electrophysiology method; format: cell-based
Method in brief: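 Endogenous TRPM4-like currents in Jurkat T cells, preincubated in standard external solution and recorded within 60 min. Pipette was Cs-glutamate with intracellular Ca2+ clamped to 2 μM. Ramps ran −100 to +100 mV over 50 ms at 0.5 Hz, and current was normalized and plotted against time.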

[26] = biological target: Transient receptor potential cation channel subfamily V member 1 (Rattus norvegicus) (UniProt O35433); assay: Inhibition of TRPV1 in rat INS-1 cells assessed as reduction in intracellular calcium flux at 500 nM measured within 60 mins by whole cell patch clamp method; format: cell-based
Method in brief: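 Endogenous TRPV1-like currents in INS-1 cells, preincubated in external solution and recorded within 60 min. Pipette was Cs-glutamate with Ca2+ unbuffered. Current was activated by 10 μM capsaicin in the bath. Ramps ran −100 to +100 mV, 50 ms, 0.5 Hz.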

[27] = biological target: Transient receptor potential cation channel subfamily M member 2 (Rattus norvegicus, UniProt E9PTA2); assay: Inhibition of TRPM2 in rat INS-1 cells assessed as reduction in ADPR-induced intracellular calcium flux measured after 60 mins by whole cell patch clamp electrophysiology method; format: cell-based
Method in brief: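 Whole-cell TRPM2 currents in INS-1 cells at 21–25 °C. Pipette was Cs-glutamate with ADPR and no Ca2+ chelator. Compound (10 nM–2 μM) in external Ringer's, recorded within the first 60 min of incubation. Ramps ran −100 to +100 mV, 50 ms, 0.5 Hz. Current at −80 mV and 50 s was normalized to control, and IC50 came from a dose–response fit.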

[28] = system: INS1; assay: Cytotoxicity against rat INS-1 cells assessed as granule formation; format: cell-based
Method in brief: (§6)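 INS-1 cells (RPMI, 10% FBS, 37 °C, 5% CO2) kept under continual scalaradial exposure in standard external solution during whole-cell patching. Cells were scored by eye for rounding, granule formation and blebbing over at least 1 h.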

[29] = system: INS1; assay: Cytotoxicity against rat INS-1 cells assessed as cell rounding; format: cell-based; method in brief: as §6
[30] = system: INS1; assay: Cytotoxicity against rat INS-1 cells assessed as cell blebbing; format: cell-based; method in brief: as §6
[31] = system: INS1; assay: Cytotoxicity against rat INS-1 cells at 500 nM measured for 1 hr; format: cell-based; settings: ins1, 1 h, 0.5 µM; method in brief: as §6
[32] = biological target: T2, Phospholipase A2 (Apis mellifera, UniProt P00630); assay: Inhibition of bee venom PLA2
T2 sequence (P00630 whole entry): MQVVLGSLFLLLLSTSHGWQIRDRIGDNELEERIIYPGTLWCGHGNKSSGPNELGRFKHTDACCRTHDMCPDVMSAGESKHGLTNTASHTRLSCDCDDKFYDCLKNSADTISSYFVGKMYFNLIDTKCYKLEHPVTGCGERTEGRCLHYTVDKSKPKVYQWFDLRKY

[33] = Inhibition of recombinant human sPLA2 using [1-14C]oleate-labelled autoclaved Escherichia coli as substrate measured after 15 mins

T1 sequence (O94759 whole entry): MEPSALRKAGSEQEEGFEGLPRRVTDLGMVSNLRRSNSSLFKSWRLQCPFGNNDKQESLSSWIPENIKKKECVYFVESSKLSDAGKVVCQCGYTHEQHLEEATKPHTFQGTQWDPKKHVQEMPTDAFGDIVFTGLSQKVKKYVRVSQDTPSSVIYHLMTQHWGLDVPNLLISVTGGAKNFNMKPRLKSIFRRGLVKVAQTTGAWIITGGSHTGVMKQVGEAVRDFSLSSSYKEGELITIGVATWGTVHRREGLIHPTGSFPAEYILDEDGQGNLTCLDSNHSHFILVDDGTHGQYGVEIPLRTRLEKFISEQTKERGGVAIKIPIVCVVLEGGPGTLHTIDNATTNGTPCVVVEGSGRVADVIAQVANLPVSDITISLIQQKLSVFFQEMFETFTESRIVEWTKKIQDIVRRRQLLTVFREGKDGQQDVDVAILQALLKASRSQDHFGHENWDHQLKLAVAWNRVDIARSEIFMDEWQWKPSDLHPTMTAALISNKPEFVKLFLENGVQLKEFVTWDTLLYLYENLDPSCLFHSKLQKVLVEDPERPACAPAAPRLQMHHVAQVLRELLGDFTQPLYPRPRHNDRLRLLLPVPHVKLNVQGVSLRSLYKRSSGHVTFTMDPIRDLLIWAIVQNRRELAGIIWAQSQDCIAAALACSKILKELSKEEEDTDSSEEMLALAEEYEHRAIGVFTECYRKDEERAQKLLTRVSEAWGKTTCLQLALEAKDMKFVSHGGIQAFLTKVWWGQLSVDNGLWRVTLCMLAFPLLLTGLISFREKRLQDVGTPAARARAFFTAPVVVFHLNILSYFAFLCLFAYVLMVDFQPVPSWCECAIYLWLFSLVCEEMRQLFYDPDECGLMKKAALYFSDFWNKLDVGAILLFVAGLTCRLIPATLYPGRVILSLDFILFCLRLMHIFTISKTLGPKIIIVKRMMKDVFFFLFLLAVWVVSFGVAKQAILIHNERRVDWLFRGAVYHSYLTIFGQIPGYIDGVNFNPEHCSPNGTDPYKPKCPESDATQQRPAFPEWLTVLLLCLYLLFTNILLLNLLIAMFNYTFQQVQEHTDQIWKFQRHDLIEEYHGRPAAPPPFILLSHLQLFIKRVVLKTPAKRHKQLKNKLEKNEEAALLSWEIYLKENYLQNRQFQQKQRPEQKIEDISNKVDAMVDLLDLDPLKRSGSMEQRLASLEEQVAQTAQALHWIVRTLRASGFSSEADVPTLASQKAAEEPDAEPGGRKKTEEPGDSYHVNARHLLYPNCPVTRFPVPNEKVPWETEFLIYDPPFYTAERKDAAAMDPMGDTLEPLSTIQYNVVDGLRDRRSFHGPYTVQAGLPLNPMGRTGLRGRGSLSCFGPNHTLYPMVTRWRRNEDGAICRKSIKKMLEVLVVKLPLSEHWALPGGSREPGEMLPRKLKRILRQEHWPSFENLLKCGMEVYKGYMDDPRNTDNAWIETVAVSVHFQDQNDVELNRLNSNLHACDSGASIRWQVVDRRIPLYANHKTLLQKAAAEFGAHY
Transient receptor potential cation channel subfamily M member 7 (Mus musculus), sequence (Q923J1 whole entry): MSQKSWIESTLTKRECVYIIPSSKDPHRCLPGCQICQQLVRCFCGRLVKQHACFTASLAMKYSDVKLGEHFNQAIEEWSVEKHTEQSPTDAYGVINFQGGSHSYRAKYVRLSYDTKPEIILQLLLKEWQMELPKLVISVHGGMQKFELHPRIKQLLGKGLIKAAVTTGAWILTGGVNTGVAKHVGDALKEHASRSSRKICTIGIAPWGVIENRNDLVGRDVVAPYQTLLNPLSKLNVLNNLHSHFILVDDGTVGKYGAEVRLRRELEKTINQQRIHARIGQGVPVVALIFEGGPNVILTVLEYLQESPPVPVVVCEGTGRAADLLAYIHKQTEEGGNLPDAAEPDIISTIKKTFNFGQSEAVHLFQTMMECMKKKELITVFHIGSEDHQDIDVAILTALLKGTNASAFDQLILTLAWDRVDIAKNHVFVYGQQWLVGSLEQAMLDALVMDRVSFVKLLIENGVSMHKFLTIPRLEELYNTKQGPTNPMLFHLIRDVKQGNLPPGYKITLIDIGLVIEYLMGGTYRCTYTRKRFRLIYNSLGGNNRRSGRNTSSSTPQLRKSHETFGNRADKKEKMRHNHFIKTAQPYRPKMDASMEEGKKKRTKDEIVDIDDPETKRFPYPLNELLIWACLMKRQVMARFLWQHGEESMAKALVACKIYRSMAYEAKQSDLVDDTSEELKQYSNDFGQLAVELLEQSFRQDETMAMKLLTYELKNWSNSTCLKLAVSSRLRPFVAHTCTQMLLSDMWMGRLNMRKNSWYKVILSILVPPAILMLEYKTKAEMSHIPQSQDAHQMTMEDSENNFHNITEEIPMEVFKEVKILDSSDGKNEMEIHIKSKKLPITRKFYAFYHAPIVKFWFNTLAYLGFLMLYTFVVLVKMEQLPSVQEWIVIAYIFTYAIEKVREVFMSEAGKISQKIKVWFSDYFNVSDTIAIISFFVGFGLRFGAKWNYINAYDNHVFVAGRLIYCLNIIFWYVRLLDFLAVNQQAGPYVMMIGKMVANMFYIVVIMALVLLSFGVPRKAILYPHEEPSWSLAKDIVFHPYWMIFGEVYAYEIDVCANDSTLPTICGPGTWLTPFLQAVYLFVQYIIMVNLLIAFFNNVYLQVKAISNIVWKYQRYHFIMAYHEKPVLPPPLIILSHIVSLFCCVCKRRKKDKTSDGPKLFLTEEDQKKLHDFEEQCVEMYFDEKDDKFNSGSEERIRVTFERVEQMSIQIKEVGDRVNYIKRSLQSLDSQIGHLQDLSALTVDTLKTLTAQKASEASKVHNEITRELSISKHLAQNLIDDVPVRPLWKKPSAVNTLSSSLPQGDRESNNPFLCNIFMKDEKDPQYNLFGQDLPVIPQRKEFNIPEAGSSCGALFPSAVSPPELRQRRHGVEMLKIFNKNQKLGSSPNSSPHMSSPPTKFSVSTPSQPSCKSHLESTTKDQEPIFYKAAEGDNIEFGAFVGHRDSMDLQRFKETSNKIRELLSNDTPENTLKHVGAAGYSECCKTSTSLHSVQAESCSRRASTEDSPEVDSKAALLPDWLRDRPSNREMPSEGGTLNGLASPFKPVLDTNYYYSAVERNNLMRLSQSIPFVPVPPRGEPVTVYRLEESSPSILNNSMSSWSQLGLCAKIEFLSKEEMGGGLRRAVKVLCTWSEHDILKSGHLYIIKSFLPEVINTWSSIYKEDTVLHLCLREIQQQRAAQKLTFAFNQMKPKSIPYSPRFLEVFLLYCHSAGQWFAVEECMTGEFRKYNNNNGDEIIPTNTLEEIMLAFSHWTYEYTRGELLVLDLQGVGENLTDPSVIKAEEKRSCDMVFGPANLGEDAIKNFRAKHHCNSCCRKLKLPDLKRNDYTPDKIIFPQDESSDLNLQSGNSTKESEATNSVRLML
Transient receptor potential cation channel subfamily M member 7, sequence (Q923J1 whole entry): as above
Transient receptor potential cation channel subfamily M member 2 (Rattus norvegicus, UniProt E9PTA2), sequence (E9PTA2 whole entry): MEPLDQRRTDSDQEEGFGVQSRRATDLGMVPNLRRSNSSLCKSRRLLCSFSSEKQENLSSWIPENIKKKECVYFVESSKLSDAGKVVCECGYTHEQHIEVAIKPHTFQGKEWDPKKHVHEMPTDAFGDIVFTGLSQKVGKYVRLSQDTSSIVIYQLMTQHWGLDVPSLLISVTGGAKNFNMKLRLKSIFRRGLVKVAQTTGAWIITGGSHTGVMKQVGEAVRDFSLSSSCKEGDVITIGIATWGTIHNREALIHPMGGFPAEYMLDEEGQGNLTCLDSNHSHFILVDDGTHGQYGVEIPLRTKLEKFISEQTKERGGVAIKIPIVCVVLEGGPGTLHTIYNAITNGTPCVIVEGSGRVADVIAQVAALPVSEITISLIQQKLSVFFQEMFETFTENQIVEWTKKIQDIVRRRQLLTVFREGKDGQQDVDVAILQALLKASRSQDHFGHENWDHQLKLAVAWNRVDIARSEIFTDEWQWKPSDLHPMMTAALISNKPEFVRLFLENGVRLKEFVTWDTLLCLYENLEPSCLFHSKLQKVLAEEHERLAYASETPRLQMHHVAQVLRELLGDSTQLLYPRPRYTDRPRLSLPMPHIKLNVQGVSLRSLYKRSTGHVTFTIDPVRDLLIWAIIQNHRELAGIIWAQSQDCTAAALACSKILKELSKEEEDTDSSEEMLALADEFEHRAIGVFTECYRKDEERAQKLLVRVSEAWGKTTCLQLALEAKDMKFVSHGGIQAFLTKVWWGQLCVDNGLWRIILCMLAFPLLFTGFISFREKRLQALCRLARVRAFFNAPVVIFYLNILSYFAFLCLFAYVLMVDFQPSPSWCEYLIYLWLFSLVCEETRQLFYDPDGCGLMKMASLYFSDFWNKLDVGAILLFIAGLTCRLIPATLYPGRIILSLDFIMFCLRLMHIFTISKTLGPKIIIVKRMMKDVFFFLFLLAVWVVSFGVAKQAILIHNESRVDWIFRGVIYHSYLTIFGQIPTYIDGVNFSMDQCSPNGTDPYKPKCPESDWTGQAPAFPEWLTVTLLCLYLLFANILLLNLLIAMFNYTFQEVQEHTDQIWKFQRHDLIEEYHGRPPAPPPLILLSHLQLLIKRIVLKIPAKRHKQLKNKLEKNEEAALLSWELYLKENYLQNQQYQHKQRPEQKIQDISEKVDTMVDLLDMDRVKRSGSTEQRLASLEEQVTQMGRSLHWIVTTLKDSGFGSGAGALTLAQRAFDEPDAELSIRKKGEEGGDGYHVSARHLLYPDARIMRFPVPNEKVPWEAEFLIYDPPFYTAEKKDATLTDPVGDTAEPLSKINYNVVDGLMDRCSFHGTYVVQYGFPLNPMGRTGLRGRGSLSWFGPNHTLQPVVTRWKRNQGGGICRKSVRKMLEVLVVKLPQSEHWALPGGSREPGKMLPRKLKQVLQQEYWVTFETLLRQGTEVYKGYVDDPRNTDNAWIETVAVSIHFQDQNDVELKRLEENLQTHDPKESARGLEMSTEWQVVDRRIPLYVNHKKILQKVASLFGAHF

With `COC[C@H]1OC(=O)c2coc3c2[C@@]1(C)C1=C(C3=O)[C@@H]2CCC(=O)[C@@]2(C)C[C@H]1OC(C)=O` [WORTMANNIN] the inhibition [1] was “inactive”, the Activity [2] was “Toxic” and the Activity [3] was “Toxic”. For the same compound, the Activity [4] was “Toxic” and the Activity [5] was “Toxic”.
With `O=C(O)CC[C@@H](Cc1ccc(OCc2ccccc2)cc1)NC(=O)CCCCCCc1ccccc1` the inhibition [6] was “inactive” and the Activity [7] was “Toxic”.
For `CCCCCCCCCCCCCCCCOCC(COCC)OP(=O)([O-])OC.[Li+]` (stereo not given), the inhibition [8] was “inactive” and the Activity [9] was “Toxic”.
With `O=c1[nH]c2ccccc2n1C1CCN(Cc2ccc(-c3nc4cc5[nH]cnc5cc4nc3-c3ccccc3)cc2)CC1` the inhibition [10] was “inactive”, the Activity [11] was “Toxic” and the Activity [12] was “Toxic”. The Activity [13] was “Toxic” and the Activity [14] was “Toxic”.
With `CN(C)CC(=O)Nc1ccc2[nH]c(=O)c3ccccc3c2c1` the IC50 [15] was 25 nM and the inhibition [16] was “inactive”.
Compound `CCCCCc1ccc(/C=C/C(=O)Nc2ccccc2C(=O)O)cc1` has an IC50 [17] of 4.5 µM.
With `O=C1NCCc2c(OCCCCN3CCCCC3)cccc21` the IC50 [15] was 600 nM and the inhibition [18] was “inactive”.
In the case of `CC(=O)O[C@H]1C[C@@H]2[C@@]3(C)CCCC(C)(C)[C@@H]3CC[C@@]2(C)[C@@H]2CC=C(C=O)[C@H](C=O)[C@@]12C` [SCALARADIAL], the IC50 [19] is reported as 210 nM, the inhibition [19] is reported as “Dose-dependent effect” and the inhibition [20] is reported as “Tde”. For the same compound, the inhibition [21] was “inactive”, the inhibition [22] was “Tde” and the IC50 [23] was 760 nM. The inhibition [24] was “inactive”, the inhibition [25] was “inactive” and the inhibition [26] was “inactive”. The IC50 [27] was 330 nM, the Activity [28] was “Toxic” and the Activity [29] was “Toxic”. For the same compound, the Activity [30] was “Toxic”, the Activity [31] was “Non-Toxic” and the IC50 [32] was 70 nM. For the same compound, the IC50 [33] was 5.4 µM.
